Experimental data: ChEMBL document CHEMBL3763111, “Identification of a diverse indole-2-carboxamides as a potent antileishmanial chemotypes” (Eur J Med Chem, 2016)

What was measured:
[1] = (§1) Selectivity index, ratio of CC50 for African green monkey Vero cells to IC50 for Leishmania donovani MHOM/IN/80/Dd8 amastigotes infected in mouse J774A.1 cells; type: functional
In short: (§2)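 Ratio of Vero-cell MTT CC50 to IC50 against intracellular amastigotes, both measured in this work.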

[2] = test system: Leishmania donovani; assay: Antileishmanial activity against Leishmania donovani MHOM/IN/80/Dd8 amastigotes infected in mouse J774A.1 cells incubated for 72 hrs by luminometric analysis; type: functional, organism-based; settings: MHOM/IN/80/Dd8, J774.A1, 72 h
In short: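 Macrophages seeded at 4 x 10^4/mL in RPMI-1640 with 10% FCS for 24 h, then infected with stationary-phase promastigotes (4 x 10^5/mL) for 24 h. Free parasites washed off. Compounds added as 7-point two-fold dilutions from 40 µM; 72 h at 37°C. Read-out was Steady Glo luminescence. IC50 from four-parameter Hill fit; two independent assays in duplicate.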

[3] = Cytotoxicity against African green monkey Vero cells after 72 hrs by MTT assay; type: cell-based; settings: chlorocebus sabaeus
In short: (§3)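 Vero or J-774A.1 cells (1 x 10^5 cells/mL) exposed to 7 concentrations starting from 400 µM for 72 h. MTT (5 mg/mL stock) then added for 2 h at 37°C. Formazan dissolved in DMSO; absorbance read at 544 nm. CC50 estimated per Huber & Koella; mean ± SD of two independent assays in duplicate.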

[4] = Cytotoxicity against mouse J774A.1 cells after 72 hrs by MTT assay; type: cell-based, J774.A1; in short: as §3
[5] = test system: Rattus norvegicus; assay: Volume of distribution at steady state in Sprague-Dawley rat at 50 mg/kg administered as single dose via oral gavage after 0.5 to 48 hrs by RP-HPLC analysis; type: ADME, organism-based; settings: in vivo
In short: (§4)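 Single 50 mg/kg oral gavage dose to conscious male Sprague-Dawley rats (250 ± 25 g) after a 12–16 h overnight fast. Blood drawn at 0.5–48 h; serum separated and held at -80°C. Quantified by isocratic RP-HPLC (C18; 0.01M ammonium acetate/acetonitrile 35:65), LLOQ 25 ng/ml. Three rats; parameters derived noncompartmentally from mean serum concentrations.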

[6] = Volume of distribution at steady state in Sprague-Dawley rat at 5 mg/kg, iv after 0.083 to 48 hrs by RP-HPLC analysis; type: ADME, organism-based; settings: in vivo, read-out: Vdss
In short: (§5)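 Male Sprague-Dawley rats (250 ± 25 g), conscious, given a single 5 mg/kg dose into the femoral vein. The dose was a 10 mg/ml solution in DMSO/ethanol/tween 80/propylene glycol (10:20:2:48) with normal saline. Blood taken 0.083–48 h; serum read by isocratic RP-HPLC (C18, ammonium acetate 0.01M:acetonitrile 35:65), LLOQ 25 ng/ml. n=3; noncompartmental analysis.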

[7] = Mean residence time in Sprague-Dawley rat at 50 mg/kg administered as single dose via oral gavage by RP-HPLC analysis; type: ADME, organism-based; settings: in vivo; in short: as §4
[8] = Mean residence time in Sprague-Dawley rat at 5 mg/kg, iv by RP-HPLC analysis; type: ADME, organism-based; settings: in vivo; in short: as §5
[9] = Cmax in Sprague-Dawley rat at 5 mg/kg, iv after 0.083 to 48 hrs by RP-HPLC analysis; type: ADME, organism-based; design: dose 5 mg/kg, route intravenous; settings: in vivo; in short: as §5
[10] = test system: Leishmania donovani; assay: Antileishmanial activity against promastigote stage of Leishmania donovani MHOM/IN/80/Dd8 assessed as apoptotic cells at IC50 after 72 hrs by annexin V-FITC/propidium iodide double staining-based flow cytometric analysis; type: functional
[11] = AUC(last) in Sprague-Dawley rat at 50 mg/kg administered as single dose via oral gavage after 0.5 to 48 hrs by RP-HPLC analysis; type: ADME, organism-based; design: dose 50 mg/kg, time 0 - last, route oral; settings: in vivo; in short: as §4
[12] = AUC(last) in Sprague-Dawley rat at 5 mg/kg, iv after 0.083 to 48 hrs by RP-HPLC analysis; type: ADME, organism-based; design: dose 5 mg/kg, route intravenous, time 0 - last; settings: in vivo; in short: as §5
[13] = Tmax in Sprague-Dawley rat at 50 mg/kg administered as single dose via oral gavage by RP-HPLC analysis; type: ADME, organism-based; settings: in vivo; in short: as §4
[14] = Clearance in Sprague-Dawley rat at 5 mg/kg, iv after 0.083 to 48 hrs by RP-HPLC analysis; type: ADME, organism-based; settings: in vivo; in short: as §5
[15] = test system: Syrian golden hamster; assay: Toxicity in golden hamster infected with amastigote stage of Leishmania donovani MHOM/IN/80/Dd8 assessed as abnormality in behaviour at 50 mg/kg/day, ip administered for 5 days; type: organism-based, Mesocricetus auratus; settings: in vivo, 120 h
[16] = test system: Leishmania donovani; assay: Potency index, ratio of IC50 for miltefosine to IC50 for test compound against Leishmania donovani MHOM/IN/80/Dd8 amastigotes infected in mouse J774A.1 cells; type: functional
[17] = test system: Leishmania donovani; assay: Antileishmanial activity against promastigote stage of Leishmania donovani MHOM/IN/80/Dd8 assessed as apoptotic cells at IC50 after 24 hrs by annexin V-FITC/propidium iodide double staining-based flow cytometric analysis; type: functional
[18] = Cmax in Sprague-Dawley rat at 50 mg/kg administered as single dose via oral gavage after 0.5 to 48 hrs by RP-HPLC analysis; type: ADME, organism-based; design: dose 50 mg/kg, route oral; settings: in vivo; in short: as §4
[19] = Tmax in Sprague-Dawley rat at 5 mg/kg, iv by RP-HPLC analysis; type: ADME, organism-based; settings: in vivo; in short: as §5
[20] = Oral availability in Sprague-Dawley rat at 50 mg/kg via gavage after 0.5 to 48 hrs by RP-HPLC analysis; type: ADME, organism-based; settings: in vivo; in short: as §4
[21] = Clearance in Sprague-Dawley rat at 50 mg/kg administered as single dose via oral gavage after 0.5 to 48 hrs by RP-HPLC analysis; type: ADME, organism-based; settings: in vivo; in short: as §4
[22] = test system: Leishmania donovani; assay: Antileishmanial activity against promastigote stage of Leishmania donovani MHOM/IN/80/Dd8 assessed as apoptotic cells at IC50 after 48 hrs by annexin V-FITC/propidium iodide double staining-based flow cytometric analysis; type: functional
[23] = test system: Leishmania donovani; assay: Antileishmanial activity against amastigote stage of Leishmania donovani MHOM/IN/80/Dd8 infected in golden hamster at 50 mg/kg/day, ip administered for 5 days measured on day 7 of last dose by Geimsa staining method; type: functional; settings: MHOM/IN/80/Dd8, ip
In short: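 Inbred golden hamsters (40–45 g) infected intracardially with 1x10^7 amastigotes; only animals with +1 infection at 15-day spleen biopsy used. Five to six per group. Aqueous compound given ip at 50 mg/kg/day for 5 days, starting 2 days after biopsy. Splenic biopsy on day 7 after last dose, Giemsa-stained. Percent inhibition by formula relative to initial and untreated-control counts; pooled from at least two experiments.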

[24] = test system: Leishmania donovani; assay: Antileishmanial activity against promastigote stage of Leishmania donovani MHOM/IN/80/Dd8 assessed as apoptotic cells at IC50 after 12 hrs by annexin V-FITC/propidium iodide double staining-based flow cytometric analysis; type: functional
[25] = test system: Vero; assay: as §1; type: functional; in short: as §2
[26] = test system: Leishmania donovani; assay: Antileishmanial activity against amastigote stage of Leishmania donovani MHOM/IN/80/Dd8 infected in golden hamster at 40 mg/kg, ip administered for 5 days measured on day 7 of last dose by Geimsa staining method; type: functional, organism-based
[27] = test system: Leishmania donovani; assay: Antileishmanial activity against amastigote stage of Leishmania donovani MHOM/IN/80/Dd8 infected in golden hamster at 30 mg/kg, po administered for 5 days measured on day 7 of last dose by Geimsa staining method; type: functional; settings: MHOM/IN/80/Dd8, po
In short: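 Golden hamsters (inbred, either sex, 40–45 g) were infected intracardially with 1x 10^7 L. donovani amastigotes. Spleen biopsy at day 15; animals with +1 infection (5–10 amastigotes/100 spleen cell nuclei) were used, 5–6 per group. Dosing started 2 days after biopsy and ran 5 consecutive days. Day-7 post-treatment splenic amastigotes were counted by Giemsa stain; percent inhibition was computed against initial and untreated-control counts.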

Row | Molecule | Ratio CC50/IC50 [1] | IC50 [2] | CC50 at 72 h [3] | CC50 at 72 h [4] | further results
1 | COc1cc(C(C(=O)NC(C)(C)C)N(CC(=O)NCc2ccccc2)C(=O)c2cc3ccccc3[nH]2)cc(OC)c1OC (stereo not given) | <4 | > 40 µM | 176 µM | 66.8 µM | 
2 | COc1ccc(CNC(=O)CN(C(=O)c2cc3ccccc3[nH]2)C(C(=O)NC(C)(C)C)c2ccc(Cl)cc2)cc1 (stereo not given) | 121 | 1.2 µM | 146 µM | 140 µM | Vdss [5]: 12.8 L/kg; Vd [6]: 4.4 L/kg; MRT [7]: 8.5 h; MRT [8]: 7.4 h; Cmax [9]: 1390 ng/mL; Activity [10]: 79.07%; AUC(0-t) [11]: 27200 ng·h/mL; AUC(0-t) [12]: 7790 ng·h/mL; Tmax [13]: 1 h; clearance [14]: 10 mL/min/kg; Activity [15]: Non-toxic; Ratio IC50 [16]: 7; Activity [17]: 56.17%; Cmax [18]: 1590 ng/mL; Tmax [19]: 4.98 min; bioavailability [20]: 34.9%; CL/F [21]: 25 mL/min/kg; Activity [22]: 73.3%; inhibition in vivo at 50 mg/kg/day [23]: 70%; Activity [24]: 49.1%
3 | CC(C)(C)NC(=O)C(c1ccc(Cl)cc1)N(CC(=O)NCCO)C(=O)c1cc2ccccc2[nH]1 (stereo not given) | <5 | > 40 µM | 226 µM | 239 µM | 
4 | COc1ccc(CNC(=O)CN(C(=O)c2cc3ccccc3[nH]2)C(C(=O)NC(C)(C)C)c2ccc(OC)cc2)cc1 (stereo not given) | >666 | 0.6 µM | > 400 µM | 145 µM | Activity [15]: Non-toxic; Ratio IC50 [16]: 14; inhibition in vivo at 50 mg/kg/day [23]: 63.4%
5 | COc1ccc(C(C(=O)NC(C)(C)C)N(CC(=O)NCc2ccncc2)C(=O)c2cc3ccccc3[nH]2)cc1 (stereo not given) | 78 | 1.4 µM | 109 µM | 47.9 µM | 
6 | COc1ccc(CNC(=O)CN(C(=O)c2cc3ccccc3[nH]2)C(C(=O)NC(C)(C)C)c2ccc(Br)cc2)cc1 (stereo not given) | >266 | 1.5 µM | > 400 µM | 135 µM | 
7 | COc1cccc(CNC(=O)CN(C(=O)c2cc3ccccc3[nH]2)C(C(=O)NC(C)(C)C)c2ccc(Cl)cc2)c1 (stereo not given) | >210 | 1.9 µM | > 400 µM | 42.5 µM | 
8 | CC(C)(C)NC(=O)C(c1ccc(Cl)cc1)N(CC(=O)NCc1ccc(Cl)cc1)C(=O)c1cc2ccccc2[nH]1 (stereo not given) | >36 | 10.9 µM | > 400 µM | 143 µM | 
9 | COc1ccc(C(C(=O)NC(C)(C)C)N(CC(=O)NCc2ccc(Cl)cc2)C(=O)c2cc3ccccc3[nH]2)cc1 (stereo not given) | 53 | 7.5 µM | 400 µM | 123 µM | 
10 | CC(C)(C)NC(=O)C(c1ccc(Cl)cc1)N(CC(=O)NCc1ccc(Cl)c(Cl)c1)C(=O)c1cc2ccccc2[nH]1 (stereo not given) | 7 | 7.5 µM | 52.2 µM | 19.2 µM | 
11 | COc1ccc(CNC(=O)CN(C(=O)c2cc3ccccc3[nH]2)C(C(=O)NC(C)(C)C)c2cc(OC)c(OC)c(OC)c2)cc1 (stereo not given) | 7 | 9.2 µM | 70.3 µM | 53.6 µM | 
12 | COc1ccc(CNC(=O)CN(C(=O)c2ccc[nH]2)C(C(=O)NC(C)(C)C)c2cc(OC)c(OC)c(OC)c2)cc1 (stereo not given) | 5 | 14.5 µM | 73 µM | 62.4 µM | 
13 | CC(C)(C)NC(=O)C(c1ccc(Cl)cc1)N(CC(=O)NCCCN1CCOCC1)C(=O)c1cc2ccccc2[nH]1 (stereo not given) | 101 | 2.1 µM | 212 µM | 198 µM | Ratio IC50 [16]: 4
14 | CC(C)(C)NC(=O)C(c1ccc(Br)cc1)N(CC(=O)NCCCN1CCOCC1)C(=O)c1cc2ccccc2[nH]1 (stereo not given) | >400 | 1 µM | > 400 µM | 147 µM | Activity [15]: Non-toxic; inhibition in vivo at 50 mg/kg/day [23]: 63.5%
15 | COc1cc(C(C(=O)NC(C)(C)C)N(CC(=O)NCc2ccc(Cl)c(Cl)c2)C(=O)c2cc3ccccc3[nH]2)cc(OC)c1OC (stereo not given) | 11 | 6.3 µM | 72.9 µM | 61.4 µM | 
16 | CC(C)(C)NC(=O)C(c1ccc(Cl)cc1)N(CC(=O)NCc1ccccc1)C(=O)c1cc2ccccc2[nH]1 (stereo not given) | 28 | 8.8 µM | 248 µM | 152 µM | 
17 | Sodium stibo-gluconate |  |  |  |  | Ratio CC50/IC50 [25]: > 7; inhibition [26]: 86.9%
18 | CC(C)(C)NC(=O)C(c1ccc(Cl)cc1)N(CC(=O)NCc1ccncc1)C(=O)c1cc2ccccc2[nH]1 (stereo not given) | >62 | 6.4 µM | > 400 µM | 129 µM | 
19 | COc1ccc(CNC(=O)CN(C(=O)c2cc3ccccc3[nH]2)C(C(=O)NC(C)(C)CC(C)(C)C)c2ccc(Cl)cc2)cc1 (stereo not given) | >129 | 3.1 µM | > 400 µM | 51.2 µM | 
20 | CCCCCCCCCCCCCCCCOP(=O)([O-])OCC[N+](C)(C)C [MILTEFOSINE] | 6 | 8.4 µM |  | 14.3 µM | inhibition in vivo at 30 mg/kg [27]: 98.1%; Activity [15]: Non-toxic
